The values below come from ChEMBL document CHEMBL1142683, “Multivariate design, synthesis, and biological evaluation of peptide inhibitors of FimC/FimH protein-protein interactions in uropathogenic Escherichia coli” (J Med Chem, 2005).

Assay [1] relates to Escherichia coli. Description: Inhibition of FimC/FimH pilus assembly complex formation in Escherichia coli at 10 uM. In a few lines:
(§1)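 Competitive ELISA: FimC chaperone coated overnight at 4 °C in PBS pH 7.4, blocked with 3% BSA-PBS 1 h RT. Peptide in DMSO (0.5, 2.5 or 10 nmol; 10, 50, 200 µM) plus FimH (1 pmol, in 3 M urea/MES pH 6.8) 45 min RT. Bound FimH detected with mouse anti-FimH, then alkaline phosphatase anti-mouse IgG, p-nitrophenyl phosphate 1 h dark; A405. DMSO positive control. % inhibition, mean of four replicates.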

Assay [2] deals with Escherichia coli. Nature of the assay: Inhibition of FimC/FimH pilus assembly complex formation in Escherichia coli at 50 uM. The method, boiled down:
as §1

Assay [3] concerns Escherichia coli. Description: Inhibition of FimC/FimH pilus assembly complex formation in Escherichia coli at 200 uM. The method, boiled down:
as §1

As to H-ADFFFHSIS-OH, the inhibition (as a rule, the relative decrease from the control value, in per cent) in assay [1] is 2%; in assay [2], 16%; in assay [3], 26%.
With H-AFSKSDFIS-OH, the results for the inhibition in assay [1], in assay [2] and in assay [3] were -5%, -9% and -6%, respectively.
Regarding H-AGGTGTFIS-OH, the inhibition in assay [1] was -3%; in assay [2], -1%; in assay [3], -2%.
Consider H-AKGDLLLIS-OH, for which the inhibition was determined as 3% in assay [1], 13% in assay [2] and 14% in assay [3].
With H-ATSFGHWIS-OH, the results for the inhibition in assay [1], in assay [2] and in assay [3] were 12%, 9% and 0%, respectively.
With H-AVLASAWIS-OH, the inhibition is 0% in assay [1], 8% in assay [2] and 18% in assay [3].
On to H-DSTITIRGY-OH, for which the inhibition in assay [1] was -1%; in assay [2], 14%; in assay [3], 28%.
For H-GGTVHFKGG-OH, the inhibition is -3% in assay [1], 1% in assay [2] and 3% in assay [3].
The matching figures for H-KDLASTLIS-OH: 16%, 11% and 3%.
For the substance H-KFGDLASIS-OH, the inhibition in assay [1] turned out to be 4%; in assay [2] it was 1%; in assay [3], 7%.
H-KGFQLDLIS-OH: the inhibition in assay [1] is -7%; in assay [2], 9%; in assay [3], 8%.
For the substance H-KKLKLHFIS-OH, the inhibition in assay [1] was found to be 8%; in assay [2], 22%; in assay [3], 39%.
In the case of H-KVSFGLFIS-OH, the inhibition in assay [1] worked out at 20%; in assay [2], 17%; in assay [3] it was 29%.
For H-LDSTLAFIS-OH, the inhibition in assay [1] turned out to be 10%; in assay [2] it was 25%; in assay [3] it was 37%.
With H-LGSAFLFIS-OH, the figures for the inhibition in assay [1], in assay [2] and in assay [3] were 19%, 29% and 40%, respectively.
Turning to H-LTFDGTWIS-OH, the results for the inhibition in assay [1], in assay [2] and in assay [3] were 0%, 7% and 10%, respectively.
For H-LVGKSHLIS-OH, the inhibition in assay [1] was determined as 1%; in assay [2] it was 0%; in assay [3] it was 5%.
For the substance H-NDLKGLFIS-OH, the figures for the inhibition in assay [1], in assay [2] and in assay [3] were 10%, 12% and 14%, respectively.
Regarding H-NFFAGHFIS-OH, the inhibition was -1% in assay [1], 0% in assay [2] and 1% in assay [3].
For the substance H-NGFKFTWIS-OH, the inhibition is 2% in assay [1], -3% in assay [2] and 2% in assay [3].
As for H-NGLQGASIS-OH, the inhibition in assay [1] turned out to be 10%; in assay [2] it was 19%; in assay [3] it was 24%.
The matching figures for H-NGSDSHFIS-OH: 3%, 19% and 12%.
Take H-NKGTSDWIS-OH: the inhibition in assay [1] is 3%; in assay [2], 8%; in assay [3], 10%.
For the substance H-NTGALDSIS-OH, the inhibition was 2% in assay [1], 11% in assay [2] and 15% in assay [3].
On the same counts, the results for H-NTGQFAFIS-OH are 17%, 7% and 4%.
H-NTLQLAIIS-OH: the inhibition was 7% in assay [1], 23% in assay [2] and 40% in assay [3].
With H-NTLQLALIS-OH, the values for the inhibition in assay [1], in assay [2] and in assay [3] were 18%, 32% and 50%, respectively.
With H-NVSTLHLIS-OH, the figures for the inhibition in assay [1], in assay [2] and in assay [3] were 18%, 30% and 44%, respectively.
For H-TDGQLLWIS-OH, the inhibition in assay [1] was -8%; in assay [2], 1%; in assay [3], 4%.
Consider H-TGGAGALIS-OH, for which the inhibition in assay [2] amounted to 17%; in assay [3], 3%.
As to H-TTFTSLSIS-OH, the inhibition in assay [1] stood at 19%; in assay [2], 35%; in assay [3], 48%.
Regarding H-TVLDFDFIS-OH, the results for the inhibition in assay [1], in assay [2] and in assay [3] were 3%, 6% and 5%, respectively.
